KCNK9 block = KCNK9 potassium channel inhibitors, primary screen, HEK293 cells, thallium flux | AID 488922, 2010 | B-score at 10 µM | 310,000 compounds, 1.2% hits | Potassium channel subfamily K member 9 (Homo sapiens), Q9NPC2 | FluxOR thallium flux fluorescence; active compounds read low;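 active = ratio B-score over 3 SD below the library mean, with starting fluorescence within 5 SD of its mean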;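 also: negative B-score means less thallium flux so channel inhibition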
KCNK3 block = human KCNK3 channel inhibitors, primary screen, CHO cells, FluxOR thallium flux, B-score; Potassium channel subfamily K member 3 (Homo sapiens), O14649; FluxOR fluorescence; active compounds read low; B-score at 10 µM; 340,000 compounds, 0.84% hits; AID 602410, 2012;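 active = B-score under library mean minus 4 SD, starting fluorescence ratio at most library mean plus 5 SD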;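 also: more negative B-score means stronger inhibition of thallium flux through KCNK3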
KCNQ1 pot = potentiators or activators of KCNQ1 channel, primary screen, cell-based, thallium flux, high-throughput; CHO-K1 KCNQ1, thallium flux FluxOR fluorescence; active compounds read high; B-score at 10 µM; AID 2648, 2010; 310,000 compounds, 0.35% hits; Potassium voltage-gated channel subfamily KQT member 1 (Homo sapiens), P51787;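 active = fluorescence ratio B-score, a plate-corrected score, at least three library SD, with initial intensity B-score within 5 SD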
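Schedule – 37 °C overnight plating, 90-min dark dye load, 20-min compound pretreatment · System – stable KCNQ1 CHO-K1 line · Probe or stimulus – thallium- and potassium-containing depolarizing buffer · Measured by – kinetic FluxOR fluorescence, 10 s baseline plus 110 s post-stimulus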
hERG rescue = hERG rescue from dofetilide block, primary screen, cell-based, CHO-hERG, FluxOR thallium flux, dofetilide IC70 | Voltage-gated inwardly rectifying potassium channel KCNH2 (Homo sapiens), Q12809 | dofetilide IC70 present | activation (rescue from dofetilide block), less the hit threshold, % at 10 µM | 310,000 compounds, 0.51% hits | AID 1511, 2009;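 active = activation above the mean of controls blocked by dofetilide plus 5 SD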;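 also: thallium influx through hERG after potassium depolarization seen as dye fluorescence rise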
Target sequence (Q12809 whole entry, looked up): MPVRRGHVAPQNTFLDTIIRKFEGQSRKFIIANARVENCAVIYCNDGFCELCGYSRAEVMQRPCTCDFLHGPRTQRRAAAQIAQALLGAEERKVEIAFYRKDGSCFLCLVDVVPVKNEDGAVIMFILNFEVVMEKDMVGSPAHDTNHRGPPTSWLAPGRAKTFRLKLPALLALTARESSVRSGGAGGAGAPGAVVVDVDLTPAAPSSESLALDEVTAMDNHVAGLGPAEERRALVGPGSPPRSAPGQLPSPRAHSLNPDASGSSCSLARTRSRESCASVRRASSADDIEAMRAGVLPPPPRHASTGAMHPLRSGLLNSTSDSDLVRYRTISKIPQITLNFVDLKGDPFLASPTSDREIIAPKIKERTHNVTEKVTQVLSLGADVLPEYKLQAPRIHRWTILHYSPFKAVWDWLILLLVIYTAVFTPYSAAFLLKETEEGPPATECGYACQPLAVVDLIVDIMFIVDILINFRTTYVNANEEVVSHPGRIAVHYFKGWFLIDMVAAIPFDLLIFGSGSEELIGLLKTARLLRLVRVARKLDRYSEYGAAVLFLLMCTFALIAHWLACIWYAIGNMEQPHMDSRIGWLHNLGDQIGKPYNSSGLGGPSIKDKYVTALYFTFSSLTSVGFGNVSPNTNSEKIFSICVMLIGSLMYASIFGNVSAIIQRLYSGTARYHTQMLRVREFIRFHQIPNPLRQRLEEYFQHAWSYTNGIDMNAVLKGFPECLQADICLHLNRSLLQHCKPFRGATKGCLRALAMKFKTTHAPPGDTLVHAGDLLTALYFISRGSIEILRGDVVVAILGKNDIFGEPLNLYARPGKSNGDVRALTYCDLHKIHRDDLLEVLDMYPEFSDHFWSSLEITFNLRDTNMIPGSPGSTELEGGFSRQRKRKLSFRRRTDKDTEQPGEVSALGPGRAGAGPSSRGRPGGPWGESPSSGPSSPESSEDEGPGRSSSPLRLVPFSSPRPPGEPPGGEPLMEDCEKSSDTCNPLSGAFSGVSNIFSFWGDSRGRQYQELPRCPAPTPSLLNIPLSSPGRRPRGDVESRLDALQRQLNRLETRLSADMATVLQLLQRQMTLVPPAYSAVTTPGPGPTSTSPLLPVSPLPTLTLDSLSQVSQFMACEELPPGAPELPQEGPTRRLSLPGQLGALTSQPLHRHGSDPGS
Kir21 inh = inhibitors of mouse Kir2.1 inward-rectifier potassium channel | B-score at 10 µM | 310,000 compounds, 0.85% hits | AID 1672, 2009 | HEK293-Kir2.1, FluxOR thallium flux fluorescence; active compounds read low | Inward rectifier potassium channel 2 (Mus musculus), P35561;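 active = fluorescence ratio B-score at or below minus 3 SD of library scores, with starting-brightness B-score within 2 SD, cut at about -4.2 in these data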;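 also: channel flux triggered by added potassium and thallium sulfate stimulus; B-score of peak minus minimum fluorescence over baseline after thallium stimulus; more negative B-score means stronger Kir2.1 block with less thallium influx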
KCNQ1 block = inhibitors of human KCNQ1 channel, primary screen, cell-based, thallium flux, high-throughput. Potassium voltage-gated channel subfamily KQT member 1 (Homo sapiens), P51787. CHO-K1 KCNQ1, FluxOR thallium flux fluorescence; active compounds read high. B-score at 10 µM. 310,000 compounds, 1.3% hits. AID 2642, 2010;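 active = compounds whose thallium flux B-score, printed positive for inhibition, exceeds three library SD while starting fluorescence stays within three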;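 also: channel opened by potassium depolarization with thallium stimulus after 20 min compound exposure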
Starred values were filed as active, the others as inactive; i = inactive; / = no result shown. The list is not random: actives were taken first. Their share in the collection is about 3.7%.

SMILES	KCNK9 block	KCNK3 block	KCNQ1 pot	hERG rescue	Kir21 inh	KCNQ1 block
COc1cccc(CN2CCN(C(=O)c3cc(-c4ccncc4)nc4ccc(C)cc34)CC2)c1	i	i	i	-36	-0.73	i
O=C(Cc1ccc(Cl)c(Cl)c1)Nc1ccccc1N1CCCC1	i	i	i	-1	-0.2	i
CC(=O)N1CCc2cc(C(=O)CN3CCN(c4ccccn4)CC3)ccc21	i	i	i	-8	0.79	i
CN(C)CCCN(C(=O)c1ccc([N+](=O)[O-])s1)c1nc2cc3c(cc2s1)OCCO3	i	i	i	-17	0.25	i
COc1ccccc1NC(=O)C(=O)NNC(=O)COc1ccc2ccccc2c1	i	i	84*	56*	1.7	i
O=C(CCNS(=O)(=O)c1ccc(OC(F)(F)F)cc1)Nc1cccc(S(=O)(=O)N2CCCC2)c1	/	i	/	/	/	/
CCCN1CCc2c(sc(NC(=S)NC(=O)c3ccccc3)c2C#N)C1	i	i	i	-2	0.02	i
Cc1ccc(-c2nnc(CSc3nnc(COc4ccccc4)n3-c3ccc(C)cc3)o2)cc1	i	i	i	-21	0.63	6*
Cc1cc(NC(=O)CN(C)CCOc2ccccc2)ccc1Br	i	i	i	-19	-0.07	i
CCC(C(=O)Nc1ccncc1)c1ccccc1 (stereo not given)	i	i	i	-7	-0.42	i
C=CCC[C@@H](Cc1ccc(F)cc1)C(=O)OC[C@@H](NC(=O)[C@@H](CC=C)CC(=O)N[C@H](CO)Cc1ccccc1)C(C)(C)C	/	i	/	/	/	/
O=C1NN(c2ccc(Cl)c(Cl)c2)C(=O)/C1=C/c1cccc(OC(=O)c2cccs2)c1	i	/	12*	-16	-4.4*	i
CN(C)c1ccc(C=c2c3ccccc3n3c2cc(-c2ccc(Cl)cc2)[n+]3C)cc1	/	-12*	/	/	/	/
Oc1c(Cl)cc(Cl)cc1C(C#Cc1ccccc1)N1CCOCC1 (stereo not given)	-7.1*	i	i	-11	-1.2	i
COc1ccc(-c2c(-c3ccc4c(c3)OCO4)c3ccccc3n2C)cc1	/	i	/	/	/	/
CCOCCOCN(C#N)c1nc(OC)nc(N(C)C)n1	i	i	i	49*	-3.3	i
O=C/C(=C\Nc1ccccn1)c1nc2ccccc2o1	i	i	i	-12	-1.2	i
COc1ccc(NC(=S)NC(NC(=O)c2cccc3ccccc23)C(Cl)(Cl)Cl)c([N+](=O)[O-])c1 (stereo not given)	-6.9*	i	i	-2	0.17	i
OC(CNCC1CCCO1)Cn1c2ccc(Cl)cc2c2cc(Cl)ccc21 (stereo not given)	i	i	i	-32	-5.4*	i
CC1CN(C(=O)CCn2c(=O)oc3ccccc32)CC(C)O1 (stereo not given)	i	-9*	i	-18	-0.1	i
CCN(CC)CCCNC(=O)c1cn(-c2cccc(OC)c2)c(=O)c2ccccc12	i	i	i	5.0*	-0.5	i
CCc1cccc(C)c1NC(=O)C1CC(=O)N(C2CCCC2)C1 (stereo not given)	/	i	/	/	/	/
CCc1cc2c(=O)c(-c3ccc4c(c3)OCCO4)coc2cc1OS(C)(=O)=O	i	i	i	-12	-0.71	6*
CCc1ccc(C(c2ccc(CC)cc2)C(Cl)Cl)cc1	/	i	/	/	/	/
COc1ccc(Cl)cc1NC(=O)CN(C)C(=O)c1cc2c(F)cccc2s1	/	-8.8*	/	/	/	/
NC(=O)CSc1nc2ccccc2c(=O)n1Cc1ccco1	i	i	i	-5	-0.9	i
CCOC(=O)c1ccc(N2CCN(C(=O)c3ccccc3)CC2)c(NC(=O)c2ccco2)c1	i	i	i	-9	-0.53	i
CN1CCN(c2ccc(NC(=O)c3ccc(Br)o3)cc2)CC1	i	i	13*	1	-0.24	i

Compound activity: PubChem, Johns Hopkins Ion Channel Center
